{"data": "Experimental data collected from several papers", "note": "Lines come from different studies, so protocols differ."}
{"Structure (SMILES)": "CCOC(=O)C1=C(C)N/C(=C/c2cc(C)n(-c3ccc(CN4CCOCC4)cc3)c2C)C1=O", "technique": "HPLC", "pH": "pH 7.4", "chromatographic logD": 2.5}
{"Structure (SMILES)": "COc1ccc(-c2nc(C(=O)Nc3cccc(-c4nnc5n4CCCCC5)c3)cs2)cc1OC", "pH": "pH 7.4", "chromatographic logD": 4.8}
{"Structure (SMILES)": "CCOC(=O)C1=C(C)N/C(=C/c2cc(C)n(-c3ccc(CN(C)C)cc3)c2C)C1=O", "technique": "HPLC", "pH": "pH 7.4", "chromatographic logD": 2.1}
{"Structure (SMILES)": "C[C@@H]1Cn2ncc(-c3ccc(C(=O)N4CCCc5ccccc54)cc3)c2CN1C(=O)Cc1ccccc1", "technique": "HPLC", "pH": "pH 7.4", "chromatographic logD": 4.9}
{"Structure (SMILES)": "CC(C)(C)C1=CC(=NNc2ccc([N+](=O)[O-])cc2[N+](=O)[O-])C=C(C(C)(C)C)C1=O", "technique": "HPLC", "pH": "pH 7.4", "chromatographic logD": "> 5.3"}
{"Structure (SMILES)": "CCn1cnnc1C1CCN(C(=O)c2cn3ccc(C)cc3n2)CC1", "pH": "pH 7.4", "chromatographic logD": 1.2}
{"Structure (SMILES)": "CO[C@H](C(=O)N1Cc2c(-c3ccc(C(=O)N4CCCc5ccccc54)cc3)cnn2C[C@H]1C(C)C)c1cnn(C)c1 (single isomer, unassigned)", "technique": "HPLC", "pH": "pH 7.4", "chromatographic logD": 4.2}
{"Structure (SMILES)": "CC1=C(C#N)[C@@H](c2ccc(C#N)cc2S(C)(=O)=O)NC(=O)N1c1cccc(C(F)(F)F)c1", "technique": "HPLC", "pH": "pH 7.5", "chromatographic logD": 2.7}
{"Structure (SMILES)": "CCn1c(-c2nc3ccc(C(=O)N4CCCC(N)C4)cc3n2C)cc2ccccc21 (stereo not shown)", "technique": "HPLC", "pH": "pH 7.4", "chromatographic logD": 3}
{"Structure (SMILES)": "CO[C@H](C(=O)N1Cc2c(-c3ccc(C(=O)N4CCCc5ccccc54)cc3)cnn2C[C@H]1C(C)C)c1ccccc1 (single isomer, unassigned)", "technique": "HPLC", "pH": "pH 7.4", "chromatographic logD": 5.4}
{"Structure (SMILES)": "CCOC(=O)C1=C(C)N/C(=C/c2cc(C)n(-c3ccc(S(=O)(=O)C(F)(F)F)cc3)c2C)C1=O", "technique": "HPLC", "pH": "pH 7.4", "chromatographic logD": 3.4}
{"Structure (SMILES)": "CC1=C(C#N)[C@@H](c2ccc(C#N)cc2C(F)(F)F)NC(=O)N1c1cccc(C(F)(F)F)c1", "technique": "HPLC", "pH": "pH 7.5", "chromatographic logD": 3.2}
{"Structure (SMILES)": "CC(=O)Nc1nc(-c2c(F)cccc2F)cs1", "pH": "pH 7.4", "chromatographic logD": 3.7}
{"Structure (SMILES)": "Nc1cccc2c1CN(C1CCC(=O)NC1=O)C2=O (stereo not shown)", "technique": "HPLC", "pH": "pH 7.4", "chromatographic logD": -0.4}
{"Structure (SMILES)": "CCOC(=O)C1=C(C)N/C(=C/c2cc(C)n(-c3ccc(CN4CCCCC4)cc3)c2C)C1=O", "technique": "HPLC", "pH": "pH 7.4", "chromatographic logD": 2.7}
{"Structure (SMILES)": "Cc1cc(NC(=O)Nc2ccc3c(c2)OC(F)(F)O3)cc(C(F)(F)F)n1", "technique": "HPLC", "pH": "pH 7.4", "chromatographic logD": 4.3}
{"Structure (SMILES)": "CCOC(=O)C1=C(C)N/C(=C/c2ccn(-c3ccccc3C(F)(F)F)c2)C1=O", "technique": "HPLC", "pH": "pH 7.4", "chromatographic logD": 3}
{"Structure (SMILES)": "O=C(Nc1ccnc(C(F)(F)F)c1)Nc1cccc2c1OC(F)(F)O2", "technique": "HPLC", "pH": "pH 7.4", "chromatographic logD": 3.6}
{"Structure (SMILES)": "CC1=C(C(=O)OC(C)(C)C)C(=O)/C(=C\\c2cc(C)n(-c3ccccc3C(F)(F)F)c2C)N1", "technique": "HPLC", "pH": "pH 7.4", "chromatographic logD": 3.8}
{"Structure (SMILES)": "CC(C)[C@@H]1Cn2ncc(-c3ccc(C(=O)N4CCCc5ccccc54)cc3)c2CN1C(=O)Cc1ccccc1", "technique": "HPLC", "pH": "pH 7.4", "chromatographic logD": 5.3}
{"Structure (SMILES)": "CCOC(=O)C1=C(C)N/C(=C/c2cc(C)n(-c3ccc(SC(F)(F)F)cc3)c2C)C1=O", "technique": "HPLC", "pH": "pH 7.4", "chromatographic logD": 3.8}
{"Structure (SMILES)": "C[C@@H]1Cn2ncc(-c3ccc(C(=O)N4CCCc5ccccc54)cc3)c2CN1C(=O)[C@H](C)c1ccccc1", "technique": "HPLC", "pH": "pH 7.4", "chromatographic logD": 5.2}
